IC50 and ΔTm data for 29 molecules are collected here from ChEMBL document CHEMBL4480395, “Pros and cons of virtual screening based on public "Big Data": In silico mining for new bromodomain inhibitors” (Eur J Med Chem, 2019).

Test [1] concerns the target T1, Bromodomain-containing protein 4 (Homo sapiens, UniProt O60885). Nature of the test: Inhibition of BRD4 (unknown origin) measured after 2 hrs by TR-FRET assay. On the technique in general: Time-resolved FRET reads energy transfer from a long-lived donor to a nearby acceptor.
Test [2] concerns the target T1, Bromodomain-containing protein 4. Description: Binding affinity to N-terminal His6-tagged BRD4 bromodomain 1 (44 to 168 residues) (unknown origin) assessed as change in melting temperature at 20 uM measured after 1 hr by Sypro orange dye based differential scanning fluorimetry. The method in brief: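 Ligand binding was read by differential scanning fluorimetry: a fluorescent dye reports protein core exposure during heat denaturation, and the value is the shift in protein denaturation temperature (ΔTm) with compound present.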
Background: In DSF a fluorescence change marks the thermal transition of the protein.

The IC50 is the point on the concentration scale where inhibition reaches its midpoint. A high value points to weaker potency. Usually ΔTm stands for the change in melting temperature against a reference sample. The molecule `c1cnn(-c2ccc(CNc3ccc4nnc(C5CC5)n4n3)cc2)c1` gave a concentration for half-maximal inhibition (IC50) in test [1] of 63.3 µM. Moreover, the ΔTm in test [2] is 0.76 °C.
In the case of `O=C(CCc1ncc(-c2ccc(Cl)cc2Cl)o1)NCCc1nnc2ccccn12`, in test [2], the ΔTm is 1.21 °C.
With `Cc1noc(C)c1CSCC(=O)c1c(C)[nH]c2ccccc12`, the ΔTm in test [2] came to 1.36 °C.
`Cc1nnc2ccc(NCc3ccc(OC4CCCC4)nc3)nn12`: the ΔTm in test [2] stood at 1.89 °C.
For the molecule `COc1ccc(-n2ccc(C(=O)Nc3cc(Cl)c(=O)n(C)c3)n2)cc1`, the ΔTm in test [2] was found to be 1.08 °C.
Regarding `Cc1nnc2ccc(NCc3ccnc(OC4CCCC4)c3)nn12`, the shift in melting temperature (ΔTm) in test [2] was determined as 1.69 °C.
With `Cc1n[nH]c(C)c1CNCc1c(C)nn(Cc2ccccc2)c1C`, the 50% inhibitory concentration (IC50) in test [1] came out at 33.2 µM. Further, in test [2], the ΔTm was found to be 1.6 °C.
For the molecule `Cc1noc(C)c1NC(=O)N1CCCCC1c1ncc[nH]1` (stereo not drawn), the shift in melting temperature (ΔTm) in test [2] was 1.76 °C.
Turning to `Cc1nnc2ccc(N3CCN(C(=O)c4csc(-c5ccccc5F)n4)CC3)nn12`, the ΔTm in test [2] worked out at 1.72 °C.
In test [1], `Cc1nn(C)c(C)c1C1C(CNc2nccn3cnnc23)CC(=O)N1C` (stereo not drawn) had an IC50 of 23.9 µM. Also, the ΔTm in test [2] amounted to 1.9 °C.
Consider `Cc1nnc2ccc(N(C)Cc3ccc([S+](C)[O-])cc3)nn12` (stereo not drawn), for which the ΔTm in test [2] was determined as 1.8 °C.
`CCn1c(SC(C(=O)NCc2cccnc2)C(C)C)nnc1-c1cccs1` (stereo not drawn) yielded a concentration for half-maximal inhibition (IC50) in test [1] of 8.81 µM. Also, the shift in melting temperature (ΔTm) in test [2] was 1.6 °C.
For the molecule `Cc1noc(C)c1CC(=O)Nc1nc(-c2c(C)[nH]c3ccccc23)cs1`, in test [1], half-maximal inhibition (IC50) required 19.5 µM. The thermal shift (ΔTm) in test [2] was determined as 1.86 °C.
For the molecule `Cc1noc(C)c1CNC(=O)Nc1cccc(-c2ccc(Cl)c(Cl)c2)c1`, in test [2], the thermal shift (ΔTm) turned out to be 1.56 °C.
As for `CCC(C)C1NC(=O)N(CC(C)c2c(C)noc2C)C1=O` (stereo not drawn), the ΔTm in test [2] is 2.12 °C.
Same read-out and setting: as for `Cc1c(C2OCCC2NCc2cc(-c3cnn(C)c3)no2)cnn1C` (stereo not drawn), the figure is 2.02 °C.
For the molecule `Cc1nn(CCO)c(C)c1CNC(c1ccccc1)c1nccn1C` (stereo not drawn), in test [2], the shift in melting temperature (ΔTm) amounted to 1.09 °C.
As to `Cc1cc(C(=O)N(C)C(c2ccccc2)c2ccccn2)c2c(C)nn(C(C)(C)C)c2n1` (stereo not drawn), the thermal shift (ΔTm) in test [2] is 1.49 °C.
For the molecule `Cc1nn(C2CCS(=O)(=O)C2)c(C)c1CN(C)C(=O)CC(c1ccccc1)c1ccccc1` (stereo not drawn), half-maximal inhibition in test [1] (IC50) was put at 160 µM. In addition, in test [2], the shift in melting temperature (ΔTm) was 1.82 °C.
Consider `Cc1nnc2c(NCc3cnn(-c4ccc(Cl)cc4)c3)nccn12`, for which the ΔTm in test [2] turned out to be 1.86 °C.
For `COCCCOc1cc(C)ccc1CNc1ccc2nnc(C)n2n1`, in test [2], the ΔTm amounted to 1.56 °C.
Molecule `COCCN(C)c1ccccc1CNc1ccc2nnc(C)n2n1` returned an IC50 in test [1] of 107 µM. Moreover, in test [2], the ΔTm came to 1.1 °C.
Take `COCCc1ccccc1NC(=O)NC(c1ccccc1)c1n[nH]c(C)n1` (stereo not drawn): the ΔTm in test [2] came to 1.26 °C.
For the molecule `CC(Sc1nc(-c2cccs2)n[nH]1)C(=O)N1CCCc2ccccc21` (stereo not drawn), the ΔTm in test [2] amounted to 1.78 °C.
On to `Cc1nnc2ccc(NC3CCCc4cc(OC(F)F)ccc43)nn12` (stereo not drawn), for which, in test [2], the ΔTm was determined as 1.7 °C.
For `CC(C(=O)Nc1ccc2nnc(C3CCC3)n2c1)n1cncn1` (stereo not drawn), the thermal shift (ΔTm) in test [2] came to 1.49 °C.
Turning to `Cc1cc(-c2cc(C(=O)NC3CCC(CO)CC3)c3c(C)noc3n2)c(C)o1` (stereo not drawn), half-maximal inhibition in test [1] (IC50) required 24.9 µM. Besides, the ΔTm in test [2] came to 2.82 °C.
Consider `Cc1noc(C)c1COc1ccccc1C(=O)NC(c1ccccc1)c1ccccc1`, for which the thermal shift (ΔTm) in test [2] turned out to be 0.93 °C.
With `Cc1nnc2ccc(NCc3cn(-c4ccccc4)nc3C(C)C)nn12`, the half-inhibitory concentration (IC50) in test [1] is 11.7 µM. Further, the shift in melting temperature (ΔTm) in test [2] worked out at 2.66 °C.
